tested on: Canis familiaris; assay: Effect that produces a 50% increase in myocardial contractile force (CF) above control in anesthetized open-chest dogs at 8.75 mg/kg intravenous dose; type: functional; conditions: Canis lupus familiaris, Myocardium
In short: (§1)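 Anesthetized (pentobarbital 45 mg/kg i.p.), artificially respired mongrel dogs with right thoracotomy. Contractile force was read by a strain gauge on the right ventricle. Compound was given in 10% DMF in saline, or as the HCl salt in saline, by femoral vein infusion in 3–4 stepwise increasing doses, each over 5 min. ED50 (mg/kg iv) is the dose giving a 50% CF rise over control, taken from 3–4 point dose–response curves by graphic estimation (n = 1, 2 dogs) or linear regression (n ≥ 3).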

Row | Structure (SMILES) | ED50 [mg/kg]
1 | COc1cc2nc(O)nc(C(C)C)c2cc1OC | 1.39
2 | COc1cc(OC)c2nc(O)nc(C)c2c1 | 7.45

tested on: Canis familiaris; assay: Effect on myocardial contractile force (CF) in anesthetized open-chest dogs at 0.875 mg/kg intravenous dose; type: functional, Canis lupus familiaris, Myocardium; conditions: not given
In short: (§2)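 Pentobarbital-anesthetized (45 mg/kg i.p.), ventilated mongrel dogs, open chest. MAP came from a femoral artery cannula, HR from a cardiotachometer triggered by the pressure pulse, and CF from a right-ventricle strain gauge. Compound in 10% DMF/saline or as the HCl salt in saline was infused iv in 3–4 stepwise rising doses, each over 5 min. Responses are % change from predrug control at the maximum dose given.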

Row | Structure (SMILES) | Change [%]
3 | COc1ccc2[nH]c(=O)nc(C)c2c1OC [BEMARINONE] | 114
4 | Cc1nc(O)nc2ccc(N3CCOCC3)cc12 | 59

tested on: Canis familiaris; assay: Effect on arterial blood pressure (MAP) in anesthetized open-chest dogs at 1.875 mg/kg intravenous dose; type: functional, Canis lupus familiaris; conditions: not given; in short: as §2

Row | Structure (SMILES) | Change [%]
5 | COc1cc2nc(O)nc(Cc3ccccc3)c2cc1OC | 30
6 | COc1ccc2nc(O)ncc2c1OC | -9
7 | Cc1nc(O)nc2ccc3c(c12)OCO3 | -14
8 | COc1ccc2c(c(C)nc(=O)n2C)c1OC | 6
9 | COc1cc2nc(O)nc(C)c2c(OC)c1OC | -9
10 | Nc1cc(-c2ccncc2)c[nH]c1=O [INAMRINONE] | -10
11 | Cc1nc(O)nc2ccc(N3CCN(C)CC3)cc12 | 0
12 | CCc1nc(O)nc2ccc(OC)c(OC)c12 | 9
13 | COc1cc2c(C)nc(O)nc2c(OC)c1OC | -4

biological target: Phosphodiesterase 3 (Canis familiaris); assay: Inhibition of canine cardiac fraction III cAMP phosphodiesterase (PDE 3) at 1.875 mg/kg intravenous dose; conditions: not given

Row | Structure (SMILES) | IC50 [µM]
14 | COc1cc2nc(O)nc(Cc3ccccc3)c2cc1OC | 13
15 | Cc1nc(O)nc2ccc(N3CCN(C)CC3)cc12 | 300
16 | CCc1nc(O)nc2ccc(OC)c(OC)c12 | 18

tested on: Canis familiaris; assay: Effect on heart rate (HR) in anesthetized open-chest dogs at 8.75 mg/kg intravenous dose; type: functional, Canis lupus familiaris; conditions: not given; in short: as §2

Row | Structure (SMILES) | Change [%]
17 | COc1ccc(OC)c2c(C)nc(O)nc12 | 13
18 | COc1cc2nc(O)nc(C(C)C)c2cc1OC | 21
19 | COc1cc(OC)c2nc(O)nc(C)c2c1 | 13

tested on: Canis familiaris; assay: Effect on myocardial contractile force (CF) in anesthetized open-chest dogs at 1.875 mg/kg intravenous dose; type: functional, Canis lupus familiaris, Myocardium; conditions: not given; in short: as §2

Row | Structure (SMILES) | Change [%]
20 | COc1cc2nc(O)nc(Cc3ccccc3)c2cc1OC | 33
21 | COc1ccc2nc(O)ncc2c1OC | 101
22 | Cc1nc(O)nc2ccc3c(c12)OCO3 | 71
23 | COc1ccc2c(c(C)nc(=O)n2C)c1OC | 31
24 | COc1cc2nc(O)nc(C)c2c(OC)c1OC | 11
25 | Nc1cc(-c2ccncc2)c[nH]c1=O [INAMRINONE] | 134
26 | Cc1nc(O)nc2ccc(N3CCN(C)CC3)cc12 | 10
27 | CCc1nc(O)nc2ccc(OC)c(OC)c12 | 112
28 | COc1cc2c(C)nc(O)nc2c(OC)c1OC | 10

tested on: Canis familiaris; assay: 50% increase in myocardial contractile force (CF) above control in anesthetized open-chest dogs at 1.875 mg/kg intravenous dose; type: functional; conditions: Canis lupus familiaris, Myocardium; in short: as §1

Row | Structure (SMILES) | ED50 [mg/kg]
29 | COc1cc2nc(O)nc(Cc3ccccc3)c2cc1OC | > 1.87
30 | COc1ccc2nc(O)ncc2c1OC | 1.64
31 | Cc1nc(O)nc2ccc3c(c12)OCO3 | 0.69
32 | COc1ccc2c(c(C)nc(=O)n2C)c1OC | > 1.87
33 | COc1cc2nc(O)nc(C)c2c(OC)c1OC | > 1.87
34 | Nc1cc(-c2ccncc2)c[nH]c1=O [INAMRINONE] | 0.38
35 | Cc1nc(O)nc2ccc(N3CCN(C)CC3)cc12 | > 1.87
36 | CCc1nc(O)nc2ccc(OC)c(OC)c12 | 0.51
37 | COc1cc2c(C)nc(O)nc2c(OC)c1OC | > 1.87

tested on: Canis familiaris; assay: Effect on arterial blood pressure (MAP) in anesthetized open-chest dogs at 8.75 mg/kg intravenous dose; type: functional, Canis lupus familiaris; conditions: not given; in short: as §2

Row | Structure (SMILES) | Change [%]
38 | COc1ccc(OC)c2c(C)nc(O)nc12 | -6
39 | COc1cc2nc(O)nc(C(C)C)c2cc1OC | -27
40 | COc1cc(OC)c2nc(O)nc(C)c2c1 | -6

tested on: Canis familiaris; assay: Effect on myocardial contractile force (CF) in anesthetized open-chest dogs at 8.75 mg/kg intravenous dose; type: functional, Canis lupus familiaris, Myocardium; conditions: not given; in short: as §2

Row | Structure (SMILES) | Change [%]
41 | COc1ccc(OC)c2c(C)nc(O)nc12 | 54
42 | COc1cc2nc(O)nc(C(C)C)c2cc1OC | 112
43 | COc1cc(OC)c2nc(O)nc(C)c2c1 | 60

tested on: Canis familiaris; assay: Effect on arterial blood pressure (MAP) in anesthetized open-chest dogs at 0.875 mg/kg intravenous dose; type: functional, Canis lupus familiaris; conditions: not given; in short: as §2

Row | Structure (SMILES) | Change [%]
44 | COc1ccc2[nH]c(=O)nc(C)c2c1OC [BEMARINONE] | -16
45 | Cc1nc(O)nc2ccc(N3CCOCC3)cc12 | -10

biological target: Phosphodiesterase 3 (Canis familiaris); assay: Inhibitory activity against canine cardiac fraction III cyclic AMP phosphodiesterase (PDE III); conditions: not given

Row | Structure (SMILES) | IC50 [µM]
46 | COc1ccc(OC)c2c(C)nc(O)nc12 | 129
47 | COc1cc2nc(O)nc(C(C)C)c2cc1OC | 43
48 | COc1cc(OC)c2nc(O)nc(C)c2c1 | 190

biological target: Phosphodiesterase 3 (Canis familiaris); assay: Inhibition of canine cardiac fraction III cAMP phosphodiesterase (PDE 3) at 0.875 mg/kg intravenous dose; conditions: not given

Row | Structure (SMILES) | IC50 [µM]
49 | COc1ccc2[nH]c(=O)nc(C)c2c1OC [BEMARINONE] | 17

tested on: Canis familiaris; assay: Effect on heart rate (HR) in anesthetized open-chest dogs at 1.875 mg/kg intravenous dose; type: functional, Canis lupus familiaris; conditions: not given; in short: as §2

Row | Structure (SMILES) | Change [%]
50 | COc1cc2nc(O)nc(Cc3ccccc3)c2cc1OC | 3
51 | COc1ccc2nc(O)ncc2c1OC | 10
52 | Cc1nc(O)nc2ccc3c(c12)OCO3 | 13
53 | COc1ccc2c(c(C)nc(=O)n2C)c1OC | 5
54 | COc1cc2nc(O)nc(C)c2c(OC)c1OC | 0
55 | Nc1cc(-c2ccncc2)c[nH]c1=O [INAMRINONE] | 12
56 | Cc1nc(O)nc2ccc(N3CCN(C)CC3)cc12 | 6
57 | CCc1nc(O)nc2ccc(OC)c(OC)c12 | 20
58 | COc1cc2c(C)nc(O)nc2c(OC)c1OC | 3

tested on: Canis familiaris; assay: 50% increase in myocardial contractile force (CF) above control in anesthetized open-chest dogs at 0.875 mg/kg intravenous dose; type: functional; conditions: Canis lupus familiaris, Myocardium; in short: as §1

Row | Structure (SMILES) | ED50 [mg/kg]
59 | COc1ccc2[nH]c(=O)nc(C)c2c1OC [BEMARINONE] | 0.23
60 | Cc1nc(O)nc2ccc(N3CCOCC3)cc12 | 0.7

tested on: Canis familiaris; assay: Effect on heart rate (HR) in anesthetized open-chest dogs at 0.875 mg/kg intravenous dose; type: functional, Canis lupus familiaris; conditions: not given; in short: as §2

Row | Structure (SMILES) | Change [%]
61 | COc1ccc2[nH]c(=O)nc(C)c2c1OC [BEMARINONE] | 20
62 | Cc1nc(O)nc2ccc(N3CCOCC3)cc12 | 13

From ChEMBL document CHEMBL1123810, “Synthesis and cardiotonic activity of a series of substituted 4-alkyl-2(1H)-quinazolinones” (J Med Chem, 1987)
